In ChEMBL document CHEMBL1141574, “A comparison of chloroambucil- and xylene-containing polyamines leads to improved ligands for accessing the polyamine transport system” (J Med Chem, 2008):

Assays:
L1210 [1] = assay: Cytotoxicity against mouse L1210 cells in presence of ODC inhibitor difluoromethylornithine; assay type: functional, cell-based
FL5.12 [2] = assay: Induction of apoptosis in 2 ng/ml IL3-induced mouse FL5.12A cells at 10 uM in presence of spermidine; assay type: functional
Method in brief: (§1)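 FL5.12A cells held 24 h at 2, 0.1 or 0 ng/mL IL-3 (5 × 10⁶ cells/well), then treated with compound overnight with or without spermidine (100 µM). Apoptosis read as % annexin-V-FITC-positive cells by flow cytometry; run in duplicate.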

FL5.12 [3] = assay: Induction of apoptosis in 0.1 ng/ml IL3-induced mouse FL5.12A cells at 10 uM in presence of spermidine; assay type: functional; method in brief: as §1
FL5.12 [4] = assay: Induction of apoptosis in mouse FL5.12A cells at 10 uM in presence of spermidine; assay type: functional; method in brief: as §1
[5] = Inhibition of [3H]spermidine uptake at PAT in mouse L1210 cells; assay type: cell-based
FL5.12 [6] = assay: Induction of apoptosis in 0.1 ng/ml IL3-induced mouse FL5.12A cells at 10 uM; assay type: functional
Method in brief: (§2)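 FL5.12A pro-B cells in RPMI1640 with 10% heat-inactivated FCS, antibiotics and IL-3 (2, 0.1 or 0 ng/mL) at 37 °C, 5% CO2. Preincubated 24 h at 5 × 10⁶ cells/well, then given 10 µM compound with aminoguanidine for 24 h. Result is % annexin-positive cells; run in triplicate.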

FL5.12 [7] = assay: Induction of apoptosis in mouse FL5.12A cells at 10 uM; assay type: functional; method in brief: as §2
FL5.12 [8] = assay: Induction of apoptosis in 2 ng/ml IL3-induced mouse FL5.12A cells at 10 uM; assay type: functional; method in brief: as §2
L1210 [9] = assay: Cytotoxicity against mouse L1210 cells after 24 hrs in presence of spermidine; assay type: functional, cell-based; conditions: L1210, 24 h
[10] = test system: polyamine transporter (PAT); assay: Ratio of IC50 for PAT deficient CHO-MG cells to IC50 for PAT active CHO cells; assay type: cell-based, Cricetulus griseus; conditions: chinese hamster, PAT-deficient CHO-MG cells and PAT-active CHO cells; read-out: Ratio IC50
Method in brief: (§3)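 CHO and CHO-MG grown in RPMI with 10% FCS, glutamine, penicillin/streptomycin and 2 mM aminoguanidine; CHO-MG medium also has L-proline (2 µg/mL); 37 °C, 5% CO2. Cells plated at 1 × 10⁴ cells/mL and drug added after overnight incubation. After 48 h exposure, growth read as MTT formazan absorbance at 540 nm. IC50 is the concentration giving 50% reduction in relative growth; ratio is CHO-MG IC50 over CHO IC50.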

CHO = assay: Cytotoxicity against PAT active CHO cells after 48 hrs; assay type: cell-based; conditions: Cricetulus griseus; method in brief: as §3
CHO-MG = assay: Cytotoxicity against PAT deficient CHO-MG cells after 48 hrs; assay type: cell-based; conditions: Cricetulus griseus; method in brief: as §3
L1210 [11] = assay: Cytotoxicity against mouse L1210 cells after 48 hrs; assay type: functional, cell-based; conditions: L1210, 48 h
Method in brief: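 L1210 cells in early to mid log phase, viability checked by trypan blue, grown in RPMI with 10% FCS, glutamine, antibiotics and 2 mM aminoguanidine at 37 °C, 5% CO2. Seeded at 6 × 10⁴ cells/mL with drug added at seeding. After 48 h exposure, growth read as MTT formazan at 540 nm. IC50 is the concentration reducing relative growth by 50%.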

[12] = Chemical stability in phosphate buffer assessed as degraded compound after 48 hrs; assay type: physicochemical; conditions: read-out: Activity
Method in brief: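 NMR in phosphate buffer, pD 7.4, in D2O; sample held 48 h at 37 °C, then the fraction of conjugate degraded was read.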

[13] = Induction of apoptosis in 2 ng/ml IL3-induced mouse FL5.12A cells treated after DMSO shock at 10 uM in presence of spermidine; assay type: functional
Method in brief: (§4)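 FL5.12A pro-B cells in RPMI1640 with 10% heat-inactivated FCS and 1 mM aminoguanidine, 37 °C, 5% CO2. Preincubated 24 h at the stated IL-3 level (5 × 10⁶ cells/well), then dosed overnight with spermidine 100 µM. Washed, shocked 2 min in 10% DMSO, washed twice in Hank's, and held 2 h at 37 °C.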

FL5.12 [14] = assay: Induction of apoptosis in mouse FL5.12A cells at 10 uM after DMSO shock; assay type: functional
Method in brief: (§5)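 FL5.12A cells held 24 h at 2, 0.1 or 0 ng/mL IL-3 (5 × 10⁶ cells/well), treated overnight with or without spermidine (100 µM), then washed and exposed to 10% DMSO for 2 min. Washed twice in Hank's medium and incubated 2 h at 37 °C. Apoptosis read as % annexin-V-FITC-positive cells; run in duplicate.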

[15] = Induction of apoptosis in 0.1 ng/ml IL3-induced mouse FL5.12A cells treated after DMSO shock at 10 uM in presence of spermidine; assay type: functional; method in brief: as §4
FL5.12 [16] = assay: Induction of apoptosis in mouse FL5.12A cells treated after DMSO shock at 10 uM in presence of spermidine; assay type: functional; method in brief: as §5
[17] = Induction of apoptosis in 2 ng/ml IL3-induced mouse FL5.12A cells at 10 uM after DMSO shock; assay type: functional
Method in brief: (§6)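 FL5.12A pro-B cells in RPMI1640 with 10% heat-inactivated FCS and 1 mM aminoguanidine, 37 °C, 5% CO2. Preincubated 24 h with IL-3 at the stated level (5 × 10⁶ cells/well), then dosed overnight without spermidine. Washed, shocked 2 min in 10% DMSO, washed twice with Hank's, and held 2 h at 37 °C.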

[18] = Induction of apoptosis in 0.1 ng/ml IL3-induced mouse FL5.12A cells at 10 uM after DMSO shock; assay type: functional; method in brief: as §6
L1210 [19] = assay: Cytotoxicity against mouse L1210 cells after 24 hrs in presence of 100 uM spermidine; assay type: functional, cell-based; conditions: L1210, 24 h

Row | SMILES | IC50 (L1210 [1]) | Ki [5] | Activity (FL5.12 [6]) | Activity (FL5.12 [7]) | Activity (FL5.12 [8]) | IC50 (L1210 [9]) | selectivity ratio [10] | IC50 (CHO) | IC50 (CHO-MG) | IC50 (L1210 [11]) | further results
1 | Cl.NCCCCNCCCCNCc1c2ccccc2cc2ccccc12 | 90 nM | 1.8 µM | 80.41% | >95% | 67.71% | 0.83 µM | 148 | – | – | – | Activity (FL5.12 [2]): 37.3%; Activity (FL5.12 [3]): 33.87%; Activity (FL5.12 [4]): 46.2%
2 | NCCCCNCCCCNCc1cccc2ccccc12 | 430 nM | 3.8 µM | – | – | – | – | > 164 | 600 nM | – | – | –
3 | NCCCNCCCCNCc1ccc(N(CCCl)CCCl)cc1 | – | 12.4 µM | – | – | – | 8.13 µM | 1 | > 100000 nM | > 100 µM | 8.14 µM | –
4 | NCCCCNCCCCNCc1ccc(CNCCCCNCCCCN)c2ccccc12 | – | 0.17 µM | – | – | – | 6.42 µM | > 833 | 120 nM | > 100 µM | 0.25 µM | –
5 | NCCCCNCCCN [SPERMIDINE] | – | – | 6.07% | 58.16% | 5.52% | – | – | – | – | – | –
6 | NCCCCNCCCCNCc1ccc(N(CCCl)CCCl)cc1 | – | 5.97 µM | – | – | – | 31.1 µM | 1 | > 100000 nM | > 100 µM | 35.4 µM | degraded at 48 h [12]: 89%
7 | O=C(O)CCCc1ccc(N(CCCl)CCCl)cc1 [CHLORAMBUCIL] | – | > 150 µM | – | – | – | – | 1.32 | 84500 nM | 111 µM | 14.1 µM | –
8 | NCCCCNCCCCNCc1ccccc1 | – | 4.5 µM | – | – | – | – | – | – | > 1000 µM | 36.3 µM | –
9 | N=C(N)NN [PIMAGEDINE] | – | – | 3.72% | 79.69% | 5.17% | – | – | – | – | – | –
10 | Cl.NCCCCNCCCCNCc1c2ccccc2c(CNCCCCNCCCCN)c2ccccc12 | 220 nM | 0.39 µM | 6.07% | 8.64% | 5.56% | 5.52 µM | > 2220 | 45 nM | > 100 µM | 0.78 µM | Activity [13]: 12.9%; Activity (FL5.12 [14]): 67.53%; Activity [15]: 10.2%; Activity (FL5.12 [16]): 16.69%; Activity [17]: 44.7%; Activity [18]: 56.7%
11 | NCCCCNCCCNCc1ccc(N(CCCl)CCCl)cc1 | – | 2.66 µM | – | – | – | 7.83 µM | 1 | > 100000 nM | > 100 µM | 6.53 µM | –
12 | NCCCCNCCCCNCc1ccc(CNCCCCNCCCCN)cc1 | 360 nM | 0.52 µM | – | – | – | 6.89 µM | 677 | 74 nM | 50.2 µM | 0.16 µM | –
13 | Cl.Cl.NCCCCNCc1c2ccccc2cc2ccccc12 | 9780 nM | 32.2 µM | >95% | >95% | >95% | – | 1 | 7700 nM | – | – | Activity (FL5.12 [2]): 47.28%; Activity (FL5.12 [3]): 35.59%; Activity (FL5.12 [4]): 35.32%; IC50 (L1210 [19]): 6.96 µM
